Results as given in ChEMBL document CHEMBL3745674, “Inhibitors of HIV-1 attachment: The discovery and structure-activity relationships of tetrahydroisoquinolines as replacements for the piperazine benzamide in the 3-glyoxylyl 6-azaindole pharmacophore” (Bioorg Med Chem Lett, 2016).

Assays:
[1] = Cmax in rat at 5 mg/kg, po; type: ADME, organism-based; design: dose 5 mg/kg, route oral; settings: in vivo
Procedure, shortened: (§1)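 Oral dosing in rat at 5 mg/kg in PEG 400/ethanol (90:10 v/v) vehicle.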

[2] = AUC(last) in rat at 5 mg/kg, po; type: ADME, organism-based; design: dose 5 mg/kg, time 0 - last, route oral; settings: in vivo; procedure, shortened: as §1
[3] = Permeability of compound at pH 5.5 by PAMPA; type: ADME; settings: read-out: permeability
Procedure, shortened: (§2)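 Passive permeability by PAMPA at pH 7.4 and pH 5.5, reported in nm/s.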

[4] = Volume of distribution at steady state in rat at 1 mg/kg, iv; type: ADME, organism-based; settings: in vivo, read-out: Vdss
Procedure, shortened: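 Intravenous dosing in rat at 1 mg/kg. Plasma clearance and volume of distribution were determined.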

[5] = Permeability of compound at pH 7.4 by PAMPA; type: ADME; settings: read-out: permeability; procedure, shortened: as §2
[6] = system: Liver; test: Drug level in Aroclor-1254-induced rat liver S9 fraction treated with 1-(4-methoxy-7-(3-methyl-1H-1,2,4-triazol-1-yl)-1H-pyrrolo[2,3-c]pyridin-3-yl)-2-(5-(pyridin-2-yl)-3,4-dihydroisoquinolin-2(1H)-yl)ethane-1,2-dione assessed as compound formation incubated at 37 degC for 4.5 hrs; type: ADME, subcellular; settings: s9, 4.5 h
[7] = system: Liver; test: Drug metabolism in Aroclor-1254-induced rat liver S9 fraction assessed as 1-(1-hydroxy-5-(pyridin-2-yl)-3,4-dihydroisoquinolin-2(1H)-yl)-2-(4-methoxy-7-(3-methyl-1H-1,2,4-triazol-1-yl)-1H-pyrrolo[2,3-c]pyridin-3-yl)ethane-1,2-dione formation incubated at 37 degC for 4.5 hrs; type: ADME, subcellular; settings: s9, 4.5 h

Cmax [1] [µM]	AUC(0-t) [2] [µM·h]	Papp [3] [×10⁻⁶ cm/s]	Compound	also measured
6.4	52	–	COc1cnc(-n2cnc(C)n2)c2[nH]cc(C(=O)C(=O)N3CCN(C(=O)c4ccccc4)CC3)c12	–
–	–	3.2	COc1cnc(-c2cc(C(=O)O)[nH]n2)c2[nH]cc(C(=O)C(=O)N3CCc4c(cccc4-c4ccccn4)C3)c12	–
10	41	24.4	COc1cnc(-n2cnc(C)n2)c2[nH]cc(C(=O)C(=O)N3CCc4c(ncnc4-c4ccccn4)C3)c12	Vd [4]: 0.33 L/kg; Papp [5]: 29.4 ×10⁻⁶ cm/s
–	–	–	COc1cnc(-n2cnc(C)n2)c2[nH]cc(C(=O)C(=O)N3CCc4c(-c5ccccn5)cccc4C3O)c12 (stereo not given)	Drug metabolism [6]: metabolite_detected
–	–	–	COc1cnc(-n2cnc(C)n2)c2[nH]cc(C(=O)C(=O)N3CCc4c(cccc4-c4ccccn4)C3)c12	Drug metabolism [7]: metabolite_detected
